Results from ChEMBL document CHEMBL3862011, “Neuroprotective effects of benzyloxy substituted small molecule monoamine oxidase B inhibitors in Parkinson's disease” (Bioorg Med Chem, 2016).

How the values were obtained:
[1] = target: T1, Amine oxidase [flavin-containing] A (Homo sapiens, UniProt P21397); assay: Inhibition of recombinant human MAO-A using kynuramine as substrate assessed as decrease in 4-hydroxyquinoline production incubated for 20 mins by fluorescence spectrophotometry
T1 sequence (P21397 whole entry): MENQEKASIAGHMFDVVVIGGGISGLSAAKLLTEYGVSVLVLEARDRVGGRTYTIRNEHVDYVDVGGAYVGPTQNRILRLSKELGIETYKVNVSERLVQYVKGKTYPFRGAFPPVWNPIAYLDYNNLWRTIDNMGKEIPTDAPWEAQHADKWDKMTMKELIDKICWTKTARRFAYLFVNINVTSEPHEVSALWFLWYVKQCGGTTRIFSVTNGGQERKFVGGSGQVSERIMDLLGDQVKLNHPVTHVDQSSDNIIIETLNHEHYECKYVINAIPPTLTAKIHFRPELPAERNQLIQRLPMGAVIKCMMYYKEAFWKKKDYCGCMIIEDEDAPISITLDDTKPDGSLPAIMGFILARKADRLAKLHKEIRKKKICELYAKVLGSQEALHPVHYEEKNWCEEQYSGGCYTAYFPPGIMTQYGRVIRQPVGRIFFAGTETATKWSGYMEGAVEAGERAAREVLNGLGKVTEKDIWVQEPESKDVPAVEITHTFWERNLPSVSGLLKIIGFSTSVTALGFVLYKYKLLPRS

[2] = Neuroprotective activity against 6-OHDA-induced toxicity in rat PC12 cells assessed as cell survival at 20 uM preincubated for 24 hrs followed by 6-OHDA addition measured after 24 hrs by MTT assay relative to control; assay type: functional; conditions: PC-12, read-out: Survival
In short: (§1)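 PC12 cells seeded 5×10^3/well, after 24 h given compound at 20 μM for 24 h at 37 °C, then exposed to 6-OHDA (40 μM) or rotenone (1 μM) for 24 h. […] Mean ± SEM of three independent experiments.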

[3] = Cytotoxicity against rat PC12 cells assessed as cell survival at 100 uM after 24 hrs by MTT assay relative to control; assay type: toxicity, PC-12; conditions: read-out: Survival
[4] = target: T1, Amine oxidase [flavin-containing] A
[5] = Neuroprotective activity against rotenone-induced toxicity in rat PC12 cells assessed as cell survival at 20 uM preincubated for 24 hrs followed by rotenone addition measured after 24 hrs by MTT assay relative to control; assay type: functional; conditions: PC-12, read-out: Survival; in short: as §1
[6] = Cytotoxicity against rat PC12 cells assessed as cell survival at 20 uM after 72 hrs by MTT assay relative to control; assay type: toxicity, PC-12; conditions: read-out: Survival
[7] = in vitro; conditions: PAMPA

SMILES	IC50 [1] [µM]	viability at 20 µM [2] [%]	viability at 24 h, 100 µM [3] [%]	IC50 [4] [µM]	viability at 20 µM [5] [%]	viability at 72 h, 20 µM [6] [%]	Papp at 16 h, 100 ug/ml [7] [×10⁻⁶ cm/s]
CC(=O)c1ccc(OCc2cccc(Cl)c2)cc1O	17.7	134	110	48	93.3	112	
CC(=O)c1cccc(OCc2ccc(Br)cc2)c1		109	122	53.7	105	107	
O=c1ccoc2ccc(OCc3ccc(F)cc3)cc12		115	85.2	13.6	106	109	
O=C1CCc2ccc(OCc3cccc(Cl)c3)cc2N1		121	76.1	> 100	110	97.2	
CC(=O)c1ccc(OCc2cccc(F)c2)cc1O	50.7	133	107	> 100	106	115	15.9
O=C1CCCc2cc(OCc3ccc(Cl)cc3)ccc21		127	91.2	0.34	110	129	
O=C1OCc2cc(OCc3ccc(Cl)cc3)ccc21		137	86.7	3.61	113	85.7	
C#CCN[C@@H]1CCc2ccccc21 [RASAGILINE]		135	86.9		109	101	
O=C1CCc2ccc(OCc3cccc(Br)c3)cc2N1		112	80.2	49.2	134	108	8.89
O=c1ccoc2cc(OCc3ccc(F)cc3)ccc12		124	72.9	18.5	115	119	
CC(=O)c1ccc(OCc2cccc(F)c2)cc1F		116	118	> 100	109	119	
CC1(C)CC(=O)c2ccc(OCc3ccc(Cl)cc3)cc2O1		143	110	> 100	108	109	
CC(=O)c1ccc(OCc2ccc(Cl)cc2)cc1O		144	109	25.3	105	126	12.7
O=c1ccoc2ccc(OCc3ccc(Cl)cc3)cc12		122	85	4.52	115	108	
CC(=O)c1ccc(OCc2ccc(F)cc2)cc1F		105	106	> 100	114	123	
Cc1c(C)c2ccc(OCc3cccc(F)c3)cc2oc1=O		130	109		115	108	

SMILES	IC50 [1] [µM]	viability at 20 µM [2] [%]	viability at 24 h, 100 µM [3] [%]	IC50 [4] [µM]	viability at 20 µM [5] [%]	viability at 72 h, 20 µM [6] [%]	Papp at 16 h, 100 ug/ml [7] [×10⁻⁶ cm/s]
CC1(C)CC(=O)c2ccc(OCc3ccc(F)cc3)cc2O1		148	96.2	> 100	111	122	9.71
Cc1c(C)c2ccc(OCc3ccc(Cl)cc3)cc2oc1=O		114	106		119	104	
CC(=O)c1ccc(OCc2cccc(Cl)c2)cc1F		133	108	> 100	112		
CC(=O)c1ccc(OCc2ccc(F)cc2)cc1		116	105	> 100	88.6	123	
O=c1ccoc2cc(OCc3ccc(C(F)(F)F)cc3)ccc12		123	81.2	18.9	110	110	
CC(=O)c1ccc(OCc2ccc(F)cc2)cc1O	3.7	144	101	43.4	98.3	109	13.5
CC(=O)c1cccc(OCc2ccc(Cl)cc2)c1		132	117		109	102	
CC(=O)c1ccc(OCc2cccc(Cl)c2)cc1		123	118	88.4	95.8	116	
Cc1c(C)c2ccc(OCc3ccc(F)c(F)c3)cc2oc1=O		138	106		117	102	
O=C1CCOc2cc(OCc3ccc(Cl)cc3)ccc21		143	98.6		111	115	
O=C1OCc2cc(OCc3ccc(F)cc3)ccc21		116	64.9	1.33	114	89.7	
O=c1ccoc2cc(OCc3cccc(Cl)c3)ccc12		117	73.5	23.6	101	119	
O=C1CCCc2cc(OCc3ccc(F)cc3)ccc21		139	83.3	1.29	95.9		
CC(=O)c1ccc(OCc2ccc(Cl)cc2)cc1F		142	105	89	101	113	
O=C1OCc2cc(OCc3ccc(C(F)(F)F)cc3)ccc21		125		9.24	111	87.2	
